Pf Dd2 growth = blocks growth of Plasmodium falciparum Dd2 parasites; P. falciparum Dd2 growth, SYBR Green, 72 h; hits give low values; activity change, % at 10 µM; 94,000 compounds, 2.3% hits; in the data active means activity change below about -80%; inconclusive means no clear call, values can overlap the other calls
T cruzi growth-1 = T. cruzi proliferation inhibition | T. cruzi beta-gal in NIH3T3, GalScreen luminescence, 90 h | inhibition, % at 8.34 µM | 77,000 compounds, 5.9% hits | AID 624255;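 active means mean inhibition above about 93%, with at least 55% of replicates each passing it, limit read from the data, passing the limit was not always enough; inconclusive means only one of those two conditions holds; inactive means neither condition holds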
IDH1 mut inh = blocks human IDH1 R132H reductase activity; O75874; diaphorase/resazurin fluorescence, 60 min; inhibition, % at 10 µM; 70,000 compounds, 0.18% hits; in the data active means inhibition above about 34%; inconclusive means no clear call, values can overlap the other calls; inactive means below about 11%;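 further: 0% = DMSO and 100% = no enzyme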
KDM4C inh = inhibitors of human demethylase GASC-1 KDM4C. inhibition, % at 12.5 µM. GST-KDM4C 2-372, H3K9me3 peptide, LANCE TR-FRET. 96,000 compounds, 0.15% hits;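 active means mean replicate inhibition above about 25%, with at least 55% of replicates also reaching it, limit read from the data, passing the limit was not always enough; inconclusive means only one of those two conditions met; inactive means neither condition met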
Target sequence (Q9H3R0 2-372 limits assumed): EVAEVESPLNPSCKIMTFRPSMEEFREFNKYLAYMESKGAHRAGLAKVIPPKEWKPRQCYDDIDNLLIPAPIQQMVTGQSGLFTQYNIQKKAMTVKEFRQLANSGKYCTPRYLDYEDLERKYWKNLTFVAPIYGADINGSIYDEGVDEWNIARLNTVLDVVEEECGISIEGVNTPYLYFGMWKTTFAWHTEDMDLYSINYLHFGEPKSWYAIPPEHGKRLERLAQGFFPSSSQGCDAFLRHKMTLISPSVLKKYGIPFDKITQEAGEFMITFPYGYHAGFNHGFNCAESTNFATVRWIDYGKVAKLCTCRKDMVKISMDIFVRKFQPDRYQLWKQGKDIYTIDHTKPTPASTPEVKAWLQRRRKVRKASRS
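Material: N-terminal GST-fused human GASC-1 (KDM4C) fragment, residues 2-372. Input: 10 nM enzyme. Incubation: enzyme reaction 30 min, then detection 60 min, both room temperature. Doses: one test concentration per compound. Read-out basis: inhibition from TR-FRET ratio decrease. Detection: LANCE TR-FRET, excitation 340 nm, emissions 618 and 671 nm.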
T cruzi growth-2 = inhibitors of T. cruzi proliferation; shares compounds with T cruzi growth-1; T. cruzi beta-gal in NIH3T3, GalScreen luminescence, 90 h; inhibition, % at 8.35 µM; 5,600 compounds, 72% hits;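 active means mean replicate inhibition above about 95% and at least 55% of replicates individually reaching it, limit read from the data; inconclusive means only one of the two criteria is met; inactive means neither criterion is met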
T cruzi growth-3 = blocks T. cruzi growth in NIH3T3 host cells. shares compounds with T cruzi growth-1. T. cruzi beta-gal in NIH3T3, GalScreen luminescence, 90 h. inhibition, % at 2.09 µM. 5,600 compounds, 21% hits;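 active means mean inhibition above about 95%, with at least 55% of replicates also reaching it, limit read from the data; inconclusive means meets just one of the two conditions; inactive means meets neither condition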;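 further: plate controls were neutral control median for no effect and positive control median for full effect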
NIH3T3 tox = kills mouse NIH/3T3 fibroblasts; shares compounds with T cruzi growth-1; NIH/3T3 viability, CellTiter-Glo ATP luminescence, 90 h; cytotoxicity (signal decrease), % at 8.35 µM; 5,600 compounds, 14% hits; AID 651742;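 active means mean signal decrease across replicates above about 35% based on untreated-well scatter, with enough replicates individually passing, limit read from the data; inconclusive means no rule stated though some were filed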;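 further: 0% = median of neutral control wells and 100% = median of positive control wells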
3T3 cytotox 2 = kills mouse NIH/3T3 fibroblasts | shares compounds with T cruzi growth-1 | NIH/3T3 viability, CellTiter-Glo ATP luminescence, 90 h | inhibition, % at 24.9 µM | 5,600 compounds, 56% hits | AID 651744;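 active means mean loss of cell viability signal at or above a set limit, and enough replicates individually reaching it; inconclusive means meets only the mean limit or only the replicate share; inactive means meets neither condition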;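 further: 0% = median of neutral control wells and 100% = median of positive control wells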
An asterisk follows results filed as active; ? = inconclusive; . = no result shown. Most compounds without a hit are left out; they make up all but 5.9% or so of the library.

SMILES | Pf Dd2 growth | T cruzi growth-1 | IDH1 mut inh | KDM4C inh | T cruzi growth-2 | T cruzi growth-3 | NIH3T3 tox | 3T3 cytotox 2
CC(C)C#Cc1ccc([C@H]2[C@@H](C#N)N(C(=O)C3CCC3)[C@@H]2CO)cc1 | -11 | 90 | . | -2 | . | . | . | .
O=C(C[C@@H]1C[C@H]2c3cc(NC(=O)NC4CCCCC4)ccc3O[C@H]2[C@@H](CO)O1)NCCc1ccccc1 | 16 | . | . | -7 | . | . | . | .
COc1ccccc1C#Cc1ccc([C@H]2[C@@H](C#N)N(C(=O)C3CC3)[C@@H]2CO)cc1 | -42 | 97* | . | 0 | 101* | 107* | 30 | 50*
COc1ccc(CN2C[C@@H](O)COC[C@H]3O[C@@H](CC(=O)N4CCc5ccccc5C4)CC[C@@H]32)cc1 | -12 | -11 | . | 1 | . | . | . | .
C[C@H](CO)N1C[C@H](C)[C@H](CN(C)S(=O)(=O)c2cccc(F)c2)Oc2ncc(C#Cc3ccc(F)cc3)cc2C1=O | -68 | 80 | 1 | -3 | . | . | . | .
C[C@H](CO)N1C[C@H](C)[C@H](CN(C)Cc2ccccc2)OCCCC[C@H](C)Oc2ccc(NC(=O)Nc3ccc(F)cc3)cc2C1=O | 4 | ? | . | -2 | 97* | 114* | 23 | 104*
COc1ccc(-c2ccc([C@H]3[C@H](C#N)N(C(=O)C4CCCC4)[C@H]3CO)cc2)cc1 | -26 | 100* | . | -5 | 91 | 52 | 17 | 20
C[C@H]1CN([C@@H](C)CO)C(=O)Cc2cc(NC(=O)Nc3ccc4c(c3)OCO4)ccc2O[C@@H]1CN(C)Cc1ccc(C(=O)O)cc1 | 13 | 8 | 2 | 1 | . | . | . | .
COc1ccc(S(=O)(=O)N(C)C[C@@H]2Oc3cc(-c4cccc(F)c4)ccc3S(=O)(=O)N([C@H](C)CO)C[C@H]2C)cc1 | -76 | . | 0 | 1 | . | . | . | .
CN1c2ccc(Br)cc2[C@H]2[C@H](CCN2C(=O)C2CC2)[C@H]1CO | 2 | 104* | . | 5 | 81 | 29 | 18 | -1
C[C@@H]1CN([C@@H](C)CO)C(=O)c2cc(NS(=O)(=O)c3ccccc3)ccc2O[C@@H]1CN(C)Cc1ccc2c(c1)OCO2 | -2 | 102* | -12 | 2 | -31 | 11 | -5 | 18
Cc1nc(SC(C)C(=O)Nc2ccc(Cl)cc2)n[nH]1 (stereo unspecified) | . | . | 0 | . | . | . | . | .
COc1ccc(NC(=O)Nc2ccc3c(c2)C(=O)N([C@@H](C)CO)C[C@H](C)[C@@H](CN(C)C(=O)C2CCCCC2)OCCCC[C@@H](C)O3)cc1 | ? | 95* | 0 | 0 | 104* | 5 | 0 | -28
OC[C@@H]1[C@@H](c2ccc(C#Cc3ccccc3F)cc2)[C@H]2CN(CC3CCOCC3)CCCCN12 | -68 | 88 | . | 0 | . | . | . | .
N#C[C@H]1[C@@H](c2ccc(-c3cccc(F)c3)cc2)[C@H](CO)N1C(=O)NC1CCCC1 | 20 | 93 | . | -1 | . | . | . | .
Cc1ccccc1-c1ccc([C@H]2[C@H](CO)N3CCCCN(S(C)(=O)=O)C[C@@H]23)cc1 | 17 | 109* | . | 14 | 96* | 65 | 29 | 35*
COc1ccc(NC(=O)Nc2ccc3c(c2)C(=O)N([C@@H](C)CO)C[C@@H](C)[C@H](CN(C)C(=O)Nc2ccc(C(F)(F)F)cc2)OCCCC[C@H](C)O3)cc1 | -11 | ? | . | 1 | 103* | 100* | 4 | 19
C[C@H]1CN([C@@H](C)CO)S(=O)(=O)c2ccc(C#CC3CC3)cc2O[C@H]1CN(C)Cc1cccc(F)c1 | -28 | . | -2 | 9 | . | . | . | .
N#C[C@@H]1[C@H](c2ccccc2)[C@@H](CO)N1C(=O)Cc1ccccc1 | 13 | 109* | . | -1 | 6 | -7 | -7 | 1
C[C@@H]1CN([C@H](C)CO)S(=O)(=O)c2ccc(C#Cc3ccc(F)cc3)cc2O[C@H]1CN(C)C(=O)c1ccccn1 | -50 | 88 | . | 3 | . | . | . | .

Assay outcomes (PubChem)
